# Assays:
# [1] = Oral bioavailability in rat; settings: in vivo
# [2] = target: T1, Integrin alpha-4/beta-1 (Homo sapiens, UniProt P05556+P13612); assay: Inhibition of europium labeled human VCAM1/Fc chimera binding to human VLA-4 alpha-4-beta-1 expressed in Chinese hamster 4B4 cells by fluorimetric assay; assay type: cell-based
# [3] = target: T1, Integrin alpha-4/beta-1; assay: Inhibition of europium labeled human VCAM1/Fc chimera binding to human VLA-4 alpha-4-beta-1 expressed in Chinese hamster 4B4 cells in presence of 3% HSA by fluorimetric assay; assay type: cell-based
# Method in brief: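 CHO-K1 4B4 cells transfected with human α4 and β1, plated at 3 × 10⁵ cells/mL and cultured 2 days, washed with HEPES pH 7.5 buffer containing Ca, Mg, Mn. Compound plus Eu-labeled human VCAM-1/Fc (final 1 nM), with or without human serum albumin, 60 min at room temperature; washed, Eu time-resolved fluorescence read; duplicates.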
# [4] = Drug level in BALB/c mouse serum at 10 mg/kg, po after 15 mins; assay type: ADME, organism-based; parameters: dose 10 mg/kg, route oral; settings: read-out: Drug uptake
# Method in brief: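 Serum (final 0.01-10%) assayed in the VLA-4/VCAM-1 binding assay, and concentration estimated from a calibration curve of compound spiked into untreated mouse serum.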
# [5] = Clearance in Sprague-Dawley rat at 10 mg/kg, iv; assay type: ADME, organism-based; parameters: dose 10 mg/kg, route intravenous; settings: in vivo
# [6] = Volume of distribution at steady state in Sprague-Dawley rat at 10 mg/kg, iv; assay type: ADME, organism-based; parameters: dose 10 mg/kg, route intravenous; settings: in vivo, read-out: Vdss
# [7] = Half life in Sprague-Dawley rat at 10 mg/kg, iv; assay type: ADME, organism-based; parameters: dose 10 mg/kg, route intravenous; settings: in vivo
# [8] = Protein binding in plasma
# [9] = target: T2, Integrin alpha-4/beta-7 (Homo sapiens) (UniProt P13612+P26010); settings: at 4 µg/mL
# [10] = in vivo; settings: rat, plasma
# [11] = Clearance in Sprague-Dawley rat at 1 mg/kg, iv; assay type: ADME, organism-based; parameters: dose 1 mg/kg, route intravenous; settings: in vivo
# Method in brief: (§1)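 Male Sprague-Dawley rats (7 weeks), fasted 18 h, four per group. 1 mg/kg oral in 0.5% MC or iv in saline, each with 3 equiv NaOH. Plasma drawn at 0.08 (iv) or 0.25 (po), 0.5, 1, 2 and 6 h; LC/MS/MS quantitation, noncompartmental parameters.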
# [12] = Volume of distribution at steady state in Sprague-Dawley rat at 1 mg/kg, iv; assay type: ADME, organism-based; parameters: dose 1 mg/kg, route intravenous; settings: in vivo, read-out: Vdss; method in brief: as §1
# [13] = Half life in Sprague-Dawley rat at 1 mg/kg, iv; assay type: ADME, organism-based; parameters: dose 1 mg/kg, route intravenous; settings: in vivo; method in brief: as §1
# [14] = test system: Mus musculus; assay: Antiinflammatory activity in Ascaris suum antigen-induced BALB/c AnNCrj mouse asthma model assessed as inhibition of eosinophil infiltration in BAL fluid orally administered twice daily 15 mins before and 8, 24 and 32 hrs after antigen challenge measured 48 hrs after antigen challenge; assay type: functional, organism-based
# Method in brief: (§2)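 Female BALB/c AnNCrj mice given cyclophosphamide 150 mg/kg po (day 0), sensitized ip with Ascaris suum extract plus alum on days 2 and 14, challenged intratracheally day 22. Compound in 0.5% MC/0.03% Tween 80 po 15 min before and 8, 24, 32 h after challenge; BAL at 48 h, eosinophils from total count times Wright-stained differential.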
# [15] = test system: Mus musculus; assay: Antiinflammatory activity in Ascaris suum antigen-induced BALB/c AnNCrj mouse asthma model assessed as inhibition of eosinophil infiltration in BAL fluid at 5 mg.kg, po bid administered 15 mins before and 8, 24 and 32 hrs after antigen challenge measured 48 hrs after antigen challenge; assay type: functional; method in brief: as §2
# [16] = test system: Mus musculus; assay: Toxicity in BALB/c AnNCrj mouse assessed as induction of hepatic injury at 200 mg/kg, po for 2 days; assay type: organism-based; parameters: dose 200 mg/kg, route oral; settings: in vivo, 48 h
# Method in brief: (§3)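 Mice dosed iv at 50 mg/kg or orally at 25 or 200 (mg/kg)/day for 2 days, then assessed for liver injury.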
# [17] = test system: Mus musculus; assay: Toxicity in BALB/c AnNCrj mouse assessed as induction of hepatic injury at 50 mg/kg, iv for 2 days; assay type: organism-based; parameters: dose 50 mg/kg, route intravenous; settings: in vivo, 48 h; method in brief: as §3
# [18] = target: Integrin alpha-IIb/beta-3 (Homo sapiens) (UniProt P05106+P08514); assay: Inhibition of integrin alpha2bbeta3 receptor dependent platelet aggregation at 16 uM
# Method in brief: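 Platelet-rich plasma prepared from citrated blood of two volunteers. Compound in DMSO preincubated with PRP for 2 min at 37 °C, then aggregation induced with collagen; aggregation rate followed for 10 min.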
# [19] = target: T2, Integrin alpha-4/beta-7 (Homo sapiens); assay: Inhibition of MAdCAM1 binding to integrin alpha4beta7 receptor in human RPMI8866 cells at 16 uM by cell/protein binding assay; assay type: cell-based
# Method in brief: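 RPMI8866 human B cells (α4β7+, β1−) at 1.2 × 10⁶/well in HEPES buffer containing BSA, DTPA, Ca, Mg and Mn, mixed with compound (final 10 μg/mL to 1 ng/mL) and Eu-MAdCAM-1 (final 1 nM) for 1 h at room temperature. Free ligand removed by centrifugation and washing; time-resolved fluorescence measured.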
# [20] = test system: Cavia porcellus; assay: Inhibition of acetylcholine chloride-induced bronchial hyperesponsiveness in ovalbumin challenged guinea pig asthma model administered orally 1 hr before and 2.5 hrs after antigen challenge; assay type: functional
# Method in brief: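 Hartley guinea pigs (n = 8/group) sensitized with 1% OVA aerosol 10 min/day for 8 days, challenged a week later with 2% OVA aerosol 5 min; metyrapone iv and pyrilamine ip pretreatment. Oral doses 0.8, 2, 5 or 12.5 mg/kg at 1 h before and 2.5 h after challenge. At 22-27.5 h, stepwise ACh aerosol (0.0625-2 mg/mL); PC100ACh from sRaw.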
# [21] = test system: Mus musculus; assay: Antiinflammatory activity in Ascaris suum antigen-induced BALB/c AnNCrj mouse asthma model assessed as reduction of acetylcholine chloride-induced bronchial hyperesponsiveness at 12.5 mg/kg, bid administered 15 mins before and 8, 24 and 32 hrs after antigen challenge measured 48 hrs after antigen challenge; assay type: functional; parameters: scale not given: the % may be the effect or the level left
# Method in brief: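 Sensitized/challenged BALB/c AnNCrj mice (Ascaris suum, as in the eosinophil model) dosed po in 0.5% MC/0.03% Tween 80 at 15 min before and 8, 24, 32 h after challenge. At 48 h, pentobarbital-anesthetized, tracheotomized, ventilated mice given ACh injection; lung resistance increase measured.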
# [22] = Oral bioavailability in Sprague-Dawley rat at 1 mg/kg, po; assay type: ADME, organism-based; settings: in vivo; method in brief: as §1
# [23] = AUC in Sprague-Dawley rat at 1 mg/kg, po; assay type: ADME, organism-based; parameters: dose 1 mg/kg, route oral; settings: plasma; method in brief: as §1
# [24] = Cmax in Sprague-Dawley rat at 1 mg/kg, po; assay type: ADME, organism-based; parameters: dose 1 mg/kg, route oral; settings: in vivo; method in brief: as §1
# [25] = Half life in Sprague-Dawley rat at 1 mg/kg, po; assay type: ADME, organism-based; parameters: dose 1 mg/kg, route oral; settings: in vivo; method in brief: as §1
# [26] = AUC in Sprague-Dawley rat at 1 mg/kg, iv; assay type: ADME, organism-based; parameters: dose 1 mg/kg, route intravenous; settings: plasma; method in brief: as §1
# [27] = Oral bioavailability in Beagle dog at 0.5 mg/kg, po; assay type: ADME, organism-based, Canis lupus familiaris; settings: in vivo
# Method in brief: (§4)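 Male beagle dogs (10-12 kg), fasted 18 h, three per group; cassette dosing 0.5 mg/kg in 0.5% MC with 3 equiv NaOH (po) or saline with 3 equiv NaOH (iv). Blood taken 0.08 (iv) or 0.25 (po) to 24 h, fed after 4 h; plasma assayed by LC/MS/MS, noncompartmental analysis.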
# [28] = AUC in Beagle dog at 0.5 mg/kg, po; assay type: ADME, organism-based, Canis lupus familiaris; parameters: dose 0.5 mg/kg, route oral; settings: plasma; method in brief: as §4
# [29] = Cmax in Beagle dog at 0.5 mg/kg, po; assay type: ADME, organism-based, Canis lupus familiaris; parameters: dose 0.5 mg/kg, route oral; settings: in vivo; method in brief: as §4
# [30] = Half life in Beagle dog at 0.5 mg/kg, po; assay type: ADME, organism-based, Canis lupus familiaris; parameters: dose 0.5 mg/kg, route oral; settings: in vivo; method in brief: as §4
# [31] = AUC in Beagle dog at 0.5 mg/kg, iv; assay type: ADME, organism-based, Canis lupus familiaris; parameters: dose 0.5 mg/kg, route intravenous; settings: plasma; method in brief: as §4
# [32] = Clearance in Beagle dog at 0.5 mg/kg, iv; assay type: ADME, organism-based, Canis lupus familiaris; parameters: dose 0.5 mg/kg, route intravenous; settings: in vivo; method in brief: as §4
# [33] = Volume of distribution at steady state in Beagle dog at 0.5 mg/kg, iv; assay type: ADME, organism-based, Canis lupus familiaris; parameters: dose 0.5 mg/kg, route intravenous; settings: in vivo, read-out: Vdss; method in brief: as §4
# [34] = Half life in Beagle dog at 0.5 mg/kg, iv; assay type: ADME, organism-based, Canis lupus familiaris; parameters: dose 0.5 mg/kg, route intravenous; settings: in vivo; method in brief: as §4
# [35] = Oral bioavailability in cynomolgus monkey at 0.5 mg/kg, po; assay type: ADME, organism-based, Macaca fascicularis; settings: in vivo
# Method in brief: (§5)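 Female cynomolgus monkeys (3.5-4 kg), fasted 18 h, three per group. Dose 0.5 mg/kg, oral as suspension in 0.5% MC or iv in saline with 3 equiv NaOH. Blood sampled from 0.08 (iv) or 0.25 (po) up to 24 h, food after 4 h; plasma LC/MS/MS, noncompartmental analysis.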
# [36] = AUC in cynomolgus monkey at 0.5 mg/kg, po; assay type: ADME, organism-based, Macaca fascicularis; parameters: dose 0.5 mg/kg, route oral; settings: plasma; method in brief: as §5
# [37] = Cmax in cynomolgus monkey at 0.5 mg/kg, po; assay type: ADME, organism-based, Macaca fascicularis; parameters: dose 0.5 mg/kg, route oral; settings: in vivo; method in brief: as §5
# [38] = Half life in cynomolgus monkey at 0.5 mg/kg, po; assay type: ADME, organism-based, Macaca fascicularis; parameters: dose 0.5 mg/kg, route oral; settings: in vivo; method in brief: as §5
# [39] = AUC in cynomolgus monkey at 0.5 mg/kg, iv; assay type: ADME, organism-based, Macaca fascicularis; parameters: dose 0.5 mg/kg, route intravenous; settings: plasma; method in brief: as §5
# [40] = Clearance in cynomolgus monkey at 0.5 mg/kg, iv; assay type: ADME, organism-based, Macaca fascicularis; parameters: dose 0.5 mg/kg, route intravenous; settings: in vivo; method in brief: as §5
# [41] = Volume of distribution at steady state in cynomolgus monkey at 0.5 mg/kg, iv; assay type: ADME, organism-based, Macaca fascicularis; parameters: dose 0.5 mg/kg, route intravenous; settings: in vivo, read-out: Vdss; method in brief: as §5
# [42] = Half life in cynomolgus monkey at 0.5 mg/kg, iv; assay type: ADME, organism-based, Macaca fascicularis; parameters: dose 0.5 mg/kg, route intravenous; settings: in vivo; method in brief: as §5
# [43] = target: Intercellular adhesion molecule (ICAM-1), Integrin alpha-L/beta-2 (Homo sapiens) (UniProt P20701+P05362+P05107); assay: Inhibition of europium labeled human ICAM1 binding to human integrin alphaLbeta2 receptor at 162 uM by protein/protein binding assay; assay type: protein-complex assay
# Method in brief: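 Membrane-bound human LFA-1 immobilized at 1 μg/mL overnight at 4 °C, then blocked with BSA. Compound added with 2 nM Eu-labeled human ICAM-1 D1D5-IgG in 5% DMSO and bound for 2 h at room temperature; plates washed and Eu fluorescence read by time-resolved fluorometry.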
# T1 sequence (P05556 whole entry): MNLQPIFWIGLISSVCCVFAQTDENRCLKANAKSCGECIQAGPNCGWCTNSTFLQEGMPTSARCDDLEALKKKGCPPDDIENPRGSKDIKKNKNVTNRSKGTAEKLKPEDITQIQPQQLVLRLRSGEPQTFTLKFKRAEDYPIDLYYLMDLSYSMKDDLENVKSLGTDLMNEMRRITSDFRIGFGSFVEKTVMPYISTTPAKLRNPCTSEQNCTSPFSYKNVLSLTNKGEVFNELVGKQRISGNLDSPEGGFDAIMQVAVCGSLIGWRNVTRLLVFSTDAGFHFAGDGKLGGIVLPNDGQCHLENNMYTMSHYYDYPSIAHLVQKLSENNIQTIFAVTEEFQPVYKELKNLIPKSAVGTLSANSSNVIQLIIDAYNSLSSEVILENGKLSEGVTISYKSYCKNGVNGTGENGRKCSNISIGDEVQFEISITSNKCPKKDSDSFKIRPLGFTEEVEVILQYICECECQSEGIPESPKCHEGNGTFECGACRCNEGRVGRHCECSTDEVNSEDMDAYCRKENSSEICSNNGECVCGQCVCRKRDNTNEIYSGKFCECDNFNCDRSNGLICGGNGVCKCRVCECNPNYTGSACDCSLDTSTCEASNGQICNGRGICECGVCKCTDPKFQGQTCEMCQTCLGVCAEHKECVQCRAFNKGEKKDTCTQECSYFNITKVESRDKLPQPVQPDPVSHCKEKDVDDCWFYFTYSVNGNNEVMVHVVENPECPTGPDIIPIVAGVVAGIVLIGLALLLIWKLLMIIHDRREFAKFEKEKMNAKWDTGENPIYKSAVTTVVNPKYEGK
# T1 sequence (P13612 whole entry): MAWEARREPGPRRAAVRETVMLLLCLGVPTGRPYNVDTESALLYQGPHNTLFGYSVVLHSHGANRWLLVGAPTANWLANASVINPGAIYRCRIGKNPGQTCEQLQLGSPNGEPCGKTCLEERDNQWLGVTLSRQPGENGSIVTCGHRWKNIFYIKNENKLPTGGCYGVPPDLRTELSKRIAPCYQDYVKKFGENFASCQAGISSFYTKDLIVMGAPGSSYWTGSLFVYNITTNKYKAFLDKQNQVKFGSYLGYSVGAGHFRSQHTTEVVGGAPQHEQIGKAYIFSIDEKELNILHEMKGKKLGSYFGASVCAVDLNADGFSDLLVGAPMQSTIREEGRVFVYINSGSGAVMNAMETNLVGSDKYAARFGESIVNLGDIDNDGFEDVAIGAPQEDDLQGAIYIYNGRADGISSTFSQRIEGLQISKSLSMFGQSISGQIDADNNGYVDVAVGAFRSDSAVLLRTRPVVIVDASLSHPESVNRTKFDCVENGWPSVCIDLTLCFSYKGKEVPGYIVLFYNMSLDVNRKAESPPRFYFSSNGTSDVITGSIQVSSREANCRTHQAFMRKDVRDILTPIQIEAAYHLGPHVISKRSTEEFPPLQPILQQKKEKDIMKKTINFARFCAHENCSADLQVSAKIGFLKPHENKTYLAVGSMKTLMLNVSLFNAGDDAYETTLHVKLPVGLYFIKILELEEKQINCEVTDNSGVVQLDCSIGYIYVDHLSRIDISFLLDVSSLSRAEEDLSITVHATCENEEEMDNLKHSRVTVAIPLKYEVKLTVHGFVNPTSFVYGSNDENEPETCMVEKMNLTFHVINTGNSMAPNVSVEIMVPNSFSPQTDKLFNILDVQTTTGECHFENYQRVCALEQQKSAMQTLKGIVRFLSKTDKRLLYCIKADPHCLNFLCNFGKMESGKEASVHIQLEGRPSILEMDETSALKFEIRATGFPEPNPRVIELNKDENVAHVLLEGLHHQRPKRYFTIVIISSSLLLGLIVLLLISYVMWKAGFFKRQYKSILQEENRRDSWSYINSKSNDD
structure (smiles),measurement,setting,value
Cc1ccccc1Nc1nc2ccc(CC(=O)N3C[C@@H](F)C[C@H]3CO[C@H]3CC[C@H](C(=O)O)CC3)cc2o1,bioavailability,[1],24%
same,IC50,[2],2.8 nM
same,IC50,[3],45 nM
same,concentration at 0.25 h,[4],373 ng/mL
same,clearance,[5],12.2 mL/min/kg
same,Vd,[6],0.317 L/kg
same,half-life,[7],0.8 h
same,fraction unbound,[8],0.03
same,inhibition,[9],46%
same,clearance,[10],12.2 mL/min/kg
CO[C@H]1C[C@@H](CO[C@H]2CC[C@H](C(=O)O)CC2)N(C(=O)Cc2cc(Cl)c(NC(=O)c3cn(C)c4ccccc34)cc2Cl)C1,IC50,[2],5.4 nM
same,IC50,[3],93 nM
same,concentration at 0.25 h,[4],6150 ng/mL
same,clearance,[11],19.3 mL/min/kg
same,Vd,[12],1.22 L/kg
same,half-life,[13],1 h
same,Activity,[14],Dose-dependent effect
same,inhibition (INH),[15],53%
same,Activity,[16],Non-toxic
same,Activity,[17],Non-toxic
same,inhibition,[18],10%
same,inhibition,[19],41%
same,Activity,[20],Dose-dependent effect
same,ED50,"[20]; po, read-out: ID50 (the source's name)",3 mg/kg
same,Activity,[21],83%
same,bioavailability,[22],> 100%
same,AUC,[23],975 ng·h/mL
same,Cmax,[24],385 ng/mL
same,half-life,[25],1.5 h
same,AUC,[26],865 ng·h/mL
same,bioavailability,[27],91%
same,AUC,[28],6090 ng·h/mL
same,Cmax,[29],1590 ng/mL
same,half-life,[30],2 h
same,AUC,[31],6710 ng·h/mL
same,clearance,[32],1.7 mL/min/kg
same,Vd,[33],0.164 L/kg
same,half-life,[34],2.1 h
same,bioavailability,[35],68%
same,AUC,[36],3480 ng·h/mL
same,Cmax,[37],431 ng/mL
same,half-life,[38],5.5 h
same,AUC,[39],5140 ng·h/mL
same,clearance,[40],1.8 mL/min/kg
same,Vd,[41],0.223 L/kg
same,half-life,[42],6.3 h
same,inhibition,[43],9%
